# CHT PAM – allosterically activates the human high affinity choline transporter. Q9GZV3. CHT-expressing cells, membrane potential dye, choline EC20; hits give high values; LV-AA mutant CHT in HEK293 cells. B-score at 10 µM. 310,000 tested, 0.49% active. AID 488977;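 active means initial fluorescence not abnormally high and integrated response B-score, plate-corrected, over 3 SD above library mean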
# CHT block – human CHT choline transport inhibition. Q9GZV3. CHT-expressing cells, membrane potential dye, choline response; hits give low values. B-score at 10 µM. 310,000 tested, 0.86% active. AID 488975;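 active means B-score over 3 SD under the library average, and starting fluorescence ratio not unusually high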;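 further: choline stimulus applied at its EC90 after an EC20 pre-addition; B-score computed on integrated fluorescence ratio after choline addition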
# pCIP destab – lowers stability of the mouse p/CIP coactivator protein; 290,000 tested, 0.01% active; decrease of EGFP signal, % at 10 µM; AID 1984; F442A p/CIP-EGFP cells, EGFP fluorescence, 16 h; Q05BA5;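 active means EGFP signal decrease of at least 30% at 10 µM or well 3 SD below plate mean, unless failing retest; inactive means the rest, including hits failing retest or dose response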
# Pemphigus Ab inh – inhibitors of pemphigus antibody binding to human desmoglein-3; binding (percent of control), % at 10 µM; 310,000 tested, 0.48% active; AID 588358; DSG3-coupled beads, scFv-anti-DSG3-GFP binding, flow cytometry; hits give low values;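 active means binding more than 3 SD below its plate's average and above zero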;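 further: hits lower antibody fragment binding to DSG3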
# T cell modulator – modulates CD8 T cell binding to vesicles; response (vesicle binding), % at 7 µM; 2C CD8+ T cell-vesicle binding, flow cytometry; hits give low values; 330,000 tested, 0.068% active;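 active means response, share of CD8 T cells binding vesicles, and their 90th percentile fluorescence all below set limits, cut at about 80% in these data, passing the limit was not always enough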;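 further: values below 100% mean blocked vesicle binding to the CD8+ T cells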
#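 Material: murine 2C transgenic CD8+ T lymphocytes / Also added: QL9-peptide-loaded Drosophila micro-vesicles bearing Ld, ICAM-1 and B7-1 / Schedule: binding step 1.5 h, 37 °C, antibody labelling 20 min, ice / Signal: flow cytometry, PE anti-B7-1 (FL2) versus Alexa647 anti-CD8 (FL8), PFA-fixed / Evaluation: percent CD8+ FL2 mean versus row control / Benchmarks: naked versus QL9-loaded vesicles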
# GPR7 antagonist – human neuropeptides B/W receptor 1 antagonism; inhibition, % at 4.4 µM; 290,000 tested, 1.1% active; P48145; GPR7-expressing cells, fluorescence antagonist assay; in the data active means inhibition above about 16%, passing the limit was not always enough;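 further: cells stimulated with the agonist NPW; 0% = agonist with vehicle and 100% = vehicle without agonist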
# Target sequence (P48145 whole entry, looked up): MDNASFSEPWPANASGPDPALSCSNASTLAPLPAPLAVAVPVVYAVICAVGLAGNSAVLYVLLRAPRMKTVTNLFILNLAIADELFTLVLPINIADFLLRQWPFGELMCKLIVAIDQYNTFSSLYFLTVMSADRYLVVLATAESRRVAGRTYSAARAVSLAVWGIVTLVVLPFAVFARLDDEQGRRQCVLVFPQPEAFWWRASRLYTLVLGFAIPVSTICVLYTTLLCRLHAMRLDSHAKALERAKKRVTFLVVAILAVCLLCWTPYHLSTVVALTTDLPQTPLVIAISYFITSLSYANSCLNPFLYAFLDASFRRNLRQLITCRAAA
# GPR7 antag cf – human GPR7 antagonism, confirmation assay. AID 1952. GPR7-expressing cells, calcium fluorescence antagonist mode. shares compounds with GPR7 antagonist. inhibition, % at 4.4 µM. 2,400 tested, 52% active; in the data active means inhibition above about 24%;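 further: stimulated with the GPR7 agonist NPW; 0% = agonist plus vehicle and 100% = vehicle alone without agonist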
# MCHR1 antag – MCHR1 (human) antagonism in GPR7 counter-screen; shares compounds with GPR7 antagonist; MCHR1-expressing cells, fluorescence antagonist assay; inhibition, % at 4.4 µM; 2,400 tested, 62% active; in the data active means inhibition above about 22%;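 further: 0% = vehicle with agonist and 100% = vehicle without agonist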
# * marks the source's active call; other numbers are inactive results; i = inactive; . = no result given. Sampled rows, rich in hits. Any-hit rate of the full collection: about 2.3%.
SMILES,CHT PAM,CHT block,pCIP destab,Pemphigus Ab inh,T cell modulator,GPR7 antagonist,GPR7 antag cf,MCHR1 antag
OC(COc1ccc(F)cc1Cl)CN1CCC(Cc2ccccc2)CC1 (centres undefined),i,i,-7.9,119.3,129.9,42.4*,20.7,43.3*
CCN1CCN(c2ccc(S(=O)(=O)N3CCCCC3)cc2NC(=O)COc2ccc(Cl)c(C)c2)CC1,i,i,14.0,127.5,186.8,23.3*,51.0*,43.2*
CC(OC(=O)CSCC(=O)Nc1ccc(Cl)cc1)C(=O)N(C)Cc1ccccc1 (centres undefined),.,.,.,101.8,.,.,.,.
Fc1ccc(CNC(=S)Nc2cccc(Cl)c2)cc1,i,i,-11.5,101.9,289.7,36.4*,13.8,52.8*
CCC(=O)N(CCC1(C(C)C)CCOC(C)(C)C1)C(C)c1cccs1 (centres undefined),i,i,5.5,100.4,238.6,25.0*,7.2,4.4
O=P(c1ccccc1)(c1ccccc1)C(O)c1ccccn1 (centres undefined),i,i,-0.4,98.1,348.6,2.3,.,.
COc1ccc2cc([C@H](C)C(=O)N(C)Cc3ccccc3N3CCCC3)ccc2c1,i,i,-2.5,117.9,278.0,27.9*,3.7,49.8*
CC(C)C[C@H]1CN=C(Nc2ccccc2)N1CCCC1CCCC1,i,i,-18.8,114.4,426.3,45.6*,48.9*,35.6*
Cc1cc(C)n(-c2nc(NCCN(C)C)c3c4c(sc3n2)CCCC4)n1,i,i,12.6,112.4,351.6,24.2*,26.7*,29.9*
CC(C)Cc1nc2oc3c(Cl)ncnc3c2c2c1CCCC2,i,i,-2.3,103.4,363.3,0.1,.,.
CCCNc1nc2c(c(=O)[nH]c(=O)n2C)n1CCC(C)C,i,i,-14.5,105.3,227.3,-8.3,.,.
C/C(=N\NC(=O)c1c(C)nc2ccccn12)c1ccc(C(C)(C)C)cc1,i,i,-20.7,118.9,48.9,-2.1,.,.
c1ccc2c(C3OCC4(CCCCC4)CO3)cccc2c1,.,.,.,110.1,.,.,.,.
C=C(C)C(=O)Nc1cccc(C2=NOC3(C2)C[C@@H](C(N)=O)N(C(=O)c2cc([N+](=O)[O-])cc([N+](=O)[O-])c2)C3)c1 (some centres undefined),i,i,0.7,104.2,201.5,.,.,.
Cc1ccnc(NC(=O)CN2C(=O)c3ccccc3S2(=O)=O)c1,i,i,.,100.1,199.5,.,.,.
Fc1ccccc1Cc1noc(CN2CCN(c3ccc(Cl)cn3)CC2)n1,i,i,-1.3,112.5,210.1,21.3*,12.7,26.5*
CCCC(=O)Nc1cccc(-c2cn3cccnc3n2)c1,i,i,13.3,107.8,243.7,67.9*,7.5,4.8
Cc1cc(C)c(S(=O)(=O)N2CCN(C(=O)c3cc4ccccc4oc3=O)CC2)c(C)c1,.,.,.,113.5,335.1,.,.,.
CCN(CC(=O)Nc1ccc(OC)cc1)C(=O)C1CC(=O)N(Cc2ccccc2)C1 (centres undefined),.,.,.,96.9,.,.,.,.
CCN1CCN(c2ccc(S(=O)(=O)N3CCCCC3)cc2NC(=O)COc2ccccc2)CC1,i,i,.,108.4,216.1,.,.,.
Cc1cccc(N2CCN(S(=O)(=O)c3ccc4c(c3)CC(C)N4C(=O)C3CC3)CC2)c1C (centres undefined),i,i,-5.0,103.8,422.0,27.8*,28.9*,43.8*
O=C(c1cc(-c2ccccc2Cl)on1)N1CCCC1,i,i,-2.3,95.1,225.9,26.8*,17.2,7.3
CC(=NCc1ccccc1)c1ccc(O)cc1O,.,.,.,104.2,.,.,.,.
CC1CCN(CCCNC(=O)CN2C(=O)CSc3ccc(S(=O)(=O)N4CCC(C)CC4)cc32)CC1,i,i,-9.1,107.6,253.4,25.9*,-4.8,-9.0
Cc1ccc(S(=O)(=O)N2CCC(C(=O)OCC(=O)N(Cc3ccccc3)C(C)C)CC2)cc1C,.,.,.,98.7,.,.,.,.
SMILES,CHT PAM,CHT block,pCIP destab,Pemphigus Ab inh,T cell modulator,GPR7 antagonist,GPR7 antag cf,MCHR1 antag
COc1ccc(N=C2SCC(c3ccc(C)cc3)=NN2CCO)cc1,i,i,-9.4,116.5,221.5,16.9,.,.
COc1ccc(-c2ccc(=O)n(Cc3c(F)cccc3Cl)n2)cc1,i,i,-18.2,106.4,377.3,-15.5,.,.
CC(C)Oc1ccc2ccccc2c1CNC[C@H]1O[C@@H](n2ccc(N)nc2=O)[C@H](O)[C@@H]1O,.,.,.,106.7,.,.,.,.
COc1ccc(NC(=O)CCc2nnc3ccc(N4CCN(c5cccc(OC)c5)CC4)nn23)cc1,i,i,-4.4,101.9,225.4,24.6*,0.7,33.4*
CCOC(=O)c1c(C)c(C(=O)Nc2ccccc2)c(C)n1CC,i,i,-3.8,107.0,404.7,2.4,.,.
COc1ccc(C(=O)NNC(=S)NC(=O)c2ccc(Cl)cc2)cc1,i,i,.,96.2,i,.,.,.
COc1ccc(C(=O)NCc2nnc(SCC(=O)NCCc3ccccc3)o2)cc1,i,i,-6.2,87.6,427.4,24.5*,-14.8,8.5
CCOc1ccc2nc3ccc4[nH]onc4c3c2c1,i,i,.,120.4,25.2,27.8*,47.9*,46.0*
CCOc1cc(CNC2CCCC2)cc(Cl)c1OCc1ccc(F)cc1,i,i,8.6,108.0,157.3,25.3*,49.2*,54.3*
Cc1cc(Cl)ccc1OC(C)C(=O)N1CCCN(C(=O)C(C)Oc2ccc(Cl)cc2C)CC1 (centres undefined),i,i,-12.9,112.8,444.5,32.3*,62.8*,70.8*
COc1ccc(/C=C/c2ccc3cccc(O)c3n2)c(OC)c1OC,i,i,3.6,103.9,278.0,32.5*,20.3,62.0*
Cc1cccc(N(CC(=O)Nc2ccccc2F)S(C)(=O)=O)c1,i,i,-8.1,106.9,137.0,26.9*,9.7,3.7
O=C(CN1C(=O)COc2ccc(S(=O)(=O)N3CCCC3)cc21)NC1CC1,i,i,1.2,85.3,131.7,4.5,.,.
CC[C@H](C)[C@H]1CNC(=S)N1CC1CCN(CCCC2CCCC2)CC1,.,.,.,103.0,.,.,.,.
CCOc1ccc(NC2=C(Cl)C(=O)N(Cc3ccccc3)C2=O)cc1,i,i,21.1,90.0,528.7,73.8*,99.3*,64.2*
O=C(Cc1ccc([N+](=O)[O-])cc1)Nc1ccc2c(c1)CCC2,i,i,-19.1,92.3,441.0,21.8*,23.6,26.7*
Cc1cc(C)nc(N/N=C/c2ccccc2Cl)n1,i,i,-3.0,102.4,553.6,22.8*,2.5,8.5
